Source: ChEMBL document CHEMBL3272208, “(Vinylaryloxy)acetic acids. A new class of diuretic agents. 3. ((2-Nitro-1-alkenyl)aryloxy)acetic acids” (1976)

What was measured:
Type in all cases: functional, Canis lupus familiaris
Canis familiaris [1] = assay: Diuretic activity in mongrel dog assessed as sodium level in excreted urine at 1 mg/kg, iv measured […] after dosage (reference value: 3 to 95 uequiv/min)
Outline: (§1)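 Compounds were given iv to dogs as Na salts in H2O. The baseline is the mean of two 15-min periods before dosing. The response is the mean of two consecutive 15-min periods of maximal Na+ excretion, usually 15–45 min post-dose. Na+, K+ and Cl- are in μequiv/min and urine volume in ml/min, reported as control/drug.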

Canis familiaris [2] = assay: Diuretic activity in mongrel dog assessed as potassium level in excreted urine at 1 mg/kg, iv measured between 15 to 45 mins after dosage (reference value: 6 to 47 uequiv/min)
Outline: as §1, with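 “H2O. […]” for “H2O.”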

Canis familiaris [3] = assay: Diuretic activity in mongrel dog assessed as volume of excreted urine at 1 mg/kg, iv measured between 15 to 45 mins after dosage (reference value: 1 to 4 ml/min)
Outline: as §1, with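 “H2O. […]” for “H2O.”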

Canis familiaris [4] = assay: Diuretic activity in mongrel dog assessed as chloride level in excreted urine at 1 mg/kg, iv measured between 15 to 45 mins after dosage (reference value: 1 to 70 uequiv/min); outline: as §1
Canis familiaris [5] = assay: Diuretic activity in mongrel dog assessed as potassium level in excreted urine at 10 mg/kg, iv measured between 15 to 45 mins after dosage (reference value: 7 to 63 uequiv/min)
Outline: as §1, with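 “H2O. […]” for “H2O.”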

Canis familiaris [6] = assay: Diuretic activity in mongrel dog assessed as chloride level in excreted urine at 10 mg/kg, iv measured between 15 to 45 mins after dosage (reference value: 3 to 64 uequiv/min); outline: as §1
Canis familiaris [7] = assay: Diuretic activity in mongrel dog assessed as sodium level in excreted urine at 10 mg/kg, iv measured […] after dosage (reference value: 5 to 66 uequiv/min)
Outline: as §1, with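 “H2O. […]” for “H2O.”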

Canis familiaris [8] = assay: Diuretic activity in mongrel dog assessed as volume of excreted urine at 10 mg/kg, iv measured between 15 to 45 mins after dosage (reference value: 1 to 4 ml/min)
Outline: as §1, with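 “H2O. […]” for “H2O.”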

Canis familiaris [9] = assay: Diuretic activity in mongrel dog assessed as chloride level in excreted urine at 5 mg/kg, iv measured between 15 to 45 mins after dosage (reference value: 1 to 65 uequiv/min)
Outline: as §1, with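 “H2O. […]” for “H2O.”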

Canis familiaris [10] = assay: Diuretic activity in mongrel dog assessed as sodium level in excreted urine at 5 mg/kg, iv measured […] after dosage (reference value: 1 to 91 uequiv/min)
Outline: as §1, with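 “H2O. […]” for “H2O.”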

Canis familiaris [11] = assay: Diuretic activity in mongrel dog assessed as potassium level in excreted urine at 5 mg/kg, iv measured between 15 to 45 mins after dosage (reference value: 12 to 70 uequiv/min)
Outline: as §1, with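 “H2O. […]” for “H2O.”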

Canis familiaris [12] = assay: Diuretic activity in mongrel dog assessed as volume of excreted urine at 5 mg/kg, iv measured between 15 to 45 mins after dosage (reference value: 1 to 5 ml/min)
Outline: as §1, with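 “H2O. […]” for “H2O.”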

Row | Structure (SMILES) | Activity (Canis familiaris [1]) | Activity (Canis familiaris [2]) | Activity (Canis familiaris [3]) | Activity (Canis familiaris [4]) | Activity (Canis familiaris [9]) | Activity (Canis familiaris [10]) | Activity (Canis familiaris [11]) | Activity (Canis familiaris [12]) | further results
1 | CC/C(=C\c1ccc(OCC(=O)O)c2ccccc12)[N+](=O)[O-] | 1848 uEq/min | 179 uEq/min | 13 mL/min | 2036 uEq/min | – | – | – | – | –
2 | C/C(=C\c1cc(Cl)ccc1OCC(=O)O)[N+](=O)[O-] | 22 uEq/min | 17 uEq/min | 2 mL/min | 7 uEq/min | – | – | – | – | –
3 | O=C(O)COc1ccc(/C=C/[N+](=O)[O-])cc1Cl | – | – | – | – | – | – | – | – | Activity (Canis familiaris [5]): 65 uEq/min; Activity (Canis familiaris [6]): 146 uEq/min; Activity (Canis familiaris [7]): 201 uEq/min; Activity (Canis familiaris [8]): 3 mL/min
4 | C/C(=C\c1ccc(OCC(=O)O)c(Cl)c1)[N+](=O)[O-] | 734 uEq/min | 142 uEq/min | 8 mL/min | 766 uEq/min | – | – | – | – | –
5 | CC/C(=C\c1ccc(OCC(=O)O)c(Cl)c1)[N+](=O)[O-] | 1618 uEq/min | 131 uEq/min | 15 mL/min | 1727 uEq/min | – | – | – | – | –
6 | CC/C(=C\c1ccc(OCC(=O)O)cc1Cl)[N+](=O)[O-] | 1398 uEq/min | 101 uEq/min | 13 mL/min | 1431 uEq/min | – | – | – | – | –
7 | O=C(O)COc1ccc(/C=C/[N+](=O)[O-])c(Cl)c1Cl | 132 uEq/min | 7 uEq/min | 4 mL/min | 47 uEq/min | – | – | – | – | –
8 | CC/C(=C\c1ccc(OC(C)C(=O)O)c(Cl)c1Cl)[N+](=O)[O-] (stereo not given) | 490 uEq/min | 67 uEq/min | 7 mL/min | 528 uEq/min | – | – | – | – | –
9 | C/C(=C\c1ccc(OC(C)C(=O)O)c(Cl)c1Cl)[N+](=O)[O-] (stereo not given) | – | – | – | – | 1228 uEq/min | 1191 uEq/min | 74 uEq/min | 9 mL/min | –
10 | CC/C(=C\c1ccc(OCC(=O)O)c(C)c1C)[N+](=O)[O-] | 1583 uEq/min | 118 uEq/min | 13 mL/min | 1650 uEq/min | – | – | – | – | –
11 | CC/C(=C\c1cc(Cl)ccc1OCC(=O)O)[N+](=O)[O-] | – | – | – | – | 75 uEq/min | 117 uEq/min | 48 uEq/min | 4 mL/min | –
12 | CC/C(=C\c1cc(Cl)cc(Cl)c1OCC(=O)O)[N+](=O)[O-] | – | – | – | – | – | – | – | – | Activity (Canis familiaris [5]): 29 uEq/min; Activity (Canis familiaris [6]): 6 uEq/min; Activity (Canis familiaris [7]): 71 uEq/min; Activity (Canis familiaris [8]): 3 mL/min
13 | O=C(O)COc1ccc(/C=C/[N+](=O)[O-])cc1 | – | – | – | – | 5 uEq/min | 80 uEq/min | 35 uEq/min | 2 mL/min | –
14 | CC/C(=C\c1cccc(OCC(=O)O)c1)[N+](=O)[O-] | – | – | – | – | – | – | – | – | Activity (Canis familiaris [5]): 76 uEq/min; Activity (Canis familiaris [6]): 639 uEq/min; Activity (Canis familiaris [7]): 452 uEq/min; Activity (Canis familiaris [8]): 7 mL/min
15 | CCCC/C(=C\c1ccc(OCC(=O)O)c(Cl)c1Cl)[N+](=O)[O-] | 322 uEq/min | 78 uEq/min | 4 mL/min | 364 uEq/min | – | – | – | – | –
16 | O=C(O)COc1c(Cl)cc(Cl)cc1/C=C/[N+](=O)[O-] | – | – | – | – | 3 uEq/min | 33 uEq/min | 33 uEq/min | 2 mL/min | –
17 | C/C(=C\c1cc(Cl)cc(Cl)c1OCC(=O)O)[N+](=O)[O-] | – | – | – | – | 41 uEq/min | 80 uEq/min | 25 uEq/min | 3 mL/min | –
18 | C/C(=C\c1ccc(C(=O)O)cc1Cl)[N+](=O)[O-] | – | – | – | – | – | – | – | – | Activity (Canis familiaris [5]): 45 uEq/min; Activity (Canis familiaris [6]): 335 uEq/min; Activity (Canis familiaris [7]): 364 uEq/min; Activity (Canis familiaris [8]): 7 mL/min
19 | CC/C(=C\c1ccc(C(=O)O)cc1Cl)[N+](=O)[O-] | – | – | – | – | – | – | – | – | Activity (Canis familiaris [5]): 63 uEq/min; Activity (Canis familiaris [6]): 146 uEq/min; Activity (Canis familiaris [7]): 182 uEq/min; Activity (Canis familiaris [8]): 3 mL/min
20 | CC/C(=C\c1ccc(OCCCC(=O)O)c(Cl)c1Cl)[N+](=O)[O-] | – | – | – | – | 28 uEq/min | 62 uEq/min | 29 uEq/min | 3 mL/min | –
